These results are taken from ChEMBL document CHEMBL1127734, “Selective ligands for rat A3 adenosine receptors: structure-activity relationships of 1,3-dialkylxanthine 7-riboside derivatives” (J Med Chem, 1994).

For one experiment, the target named is Adenosine receptor A2a (Rattus norvegicus, UniProt P30543). Kind of experiment: Displacement of specific [3H]- CGS-21680 in rat striatal membranes A2a receptor. The format is cell membranes, Membrane. The method, boiled down: (§1)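 Rat striatal membranes; [3H]CGS 21680 binding at A2a receptors. Adenosine deaminase (3 units/mL) present during membrane preparation, which includes a 30 °C, 30 min incubation, and during radioligand incubation.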

The target of another experiment is T1, Adenosine receptor A1 (Rattus norvegicus, UniProt P25099).
T1 sequence (P25099 whole entry): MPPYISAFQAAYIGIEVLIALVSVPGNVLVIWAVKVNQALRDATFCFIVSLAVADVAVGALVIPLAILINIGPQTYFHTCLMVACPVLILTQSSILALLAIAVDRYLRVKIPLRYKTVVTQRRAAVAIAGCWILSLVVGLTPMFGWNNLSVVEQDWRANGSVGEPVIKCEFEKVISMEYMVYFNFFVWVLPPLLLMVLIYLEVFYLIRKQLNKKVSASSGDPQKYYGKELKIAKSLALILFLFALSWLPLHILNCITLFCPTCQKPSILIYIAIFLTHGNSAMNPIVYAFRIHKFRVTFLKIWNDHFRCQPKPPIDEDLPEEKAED
As to the kind of experiment: Tested for the displacement of specific [3H]PIA in rat brain membranes of A1 receptor. It counts as cell membranes.

The target of experiment [1] is Adenosine receptors; A1 & A3 (Rattus norvegicus) (UniProt P25099+P28647). Kind of experiment: Selectivity ratio (Ki's)for A1 and A3 receptors in rat brain. It counts as tissue-based. The method, boiled down:
(§2)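 Ratio of Ki values from rat A1 (cortical, [3H]PIA) or A2a (striatal, [3H]CGS 21680) binding over Ki from rat A3 binding ([125I]AB-MECA, CHO membranes). Where one value is only a percent displacement, a conservative boundary estimate of the ratio is given.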

For experiment [2], the target named is Adenosine receptor A2a and A3 (Rattus norvegicus) (UniProt P30543+P28647). As to the kind of experiment: Selectivity for A2a and A3 receptors in rat brain as ratio of Ki. The format is tissue-based. A digest of the protocol: as §2
The next experiment has as its target T2, Adenosine receptor A3 (Rattus norvegicus, UniProt P28647).
T2 sequence (P28647 whole entry): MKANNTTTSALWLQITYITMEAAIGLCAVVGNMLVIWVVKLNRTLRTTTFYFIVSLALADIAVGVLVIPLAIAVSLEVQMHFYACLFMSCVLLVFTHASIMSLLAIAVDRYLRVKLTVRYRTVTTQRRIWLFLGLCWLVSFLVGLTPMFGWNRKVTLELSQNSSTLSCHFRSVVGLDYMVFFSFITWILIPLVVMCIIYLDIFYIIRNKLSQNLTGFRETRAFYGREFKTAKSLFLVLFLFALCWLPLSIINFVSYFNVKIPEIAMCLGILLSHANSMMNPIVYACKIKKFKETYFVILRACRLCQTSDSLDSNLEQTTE
As to the kind of experiment: Displacement of specific [125]AB-MECA binding in membranes of CHO cells stably transfected with the rat A3-cDNA. It counts as cell membranes.

In experiment [3] the target is Adenosine receptor A2a (Rattus norvegicus) (UniProt P30543). Kind of experiment: Displacement of [3H]CGS-21680 from A2a receptor of rat striatal membrane at 10e-5 M. A digest of the protocol: as §1
A general note: In a radioligand displacement assay an active substance lowers the binding of a labelled ligand.

The target is the same in experiment [4]. Kind of experiment: Displacement of [3H]CGS-21680 from A2a receptor of rat striatal membrane at 10e-4 M. The method, boiled down: as §1
The target is the same in experiment [5]. As to the kind of experiment: Displacement of specific [3H]- CGS-21680 in rat striatal membranes A2a receptor at 10e-4 M concentration. The settings on record: Membrane. It counts as cell membranes.
For experiment [6] the target is unchanged. As to the kind of experiment: Displacement of [3H]- CGS-21680 from A2a receptor of rat striatal membrane at 3*10e-4 M. A digest of the protocol: as §1
The target in experiment [7] is T3, Adenosine receptor A1 (Rattus norvegicus) (UniProt P25099).
T3 sequence (whole entry): T1 sequence (P25099 whole entry)
As to the kind of experiment: Percent displacement of [3H]PIA from A1 receptor of rat brain membrane at 10e-4 M. A digest of the protocol:
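A1 receptor binding in rat cortical membranes with [3H]-(R)-PIA. Adenosine deaminase (3 units/mL) present during membrane preparation, which includes a 30 °C, 30 min incubation, and during radioligand incubation. Result given as displacement of specific binding, as Ki or as percent displacement at the stated concentration.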

Sequence of Adenosine receptor A2a and A3 (Rattus norvegicus) (P30543 whole entry, looked up, one chain of several): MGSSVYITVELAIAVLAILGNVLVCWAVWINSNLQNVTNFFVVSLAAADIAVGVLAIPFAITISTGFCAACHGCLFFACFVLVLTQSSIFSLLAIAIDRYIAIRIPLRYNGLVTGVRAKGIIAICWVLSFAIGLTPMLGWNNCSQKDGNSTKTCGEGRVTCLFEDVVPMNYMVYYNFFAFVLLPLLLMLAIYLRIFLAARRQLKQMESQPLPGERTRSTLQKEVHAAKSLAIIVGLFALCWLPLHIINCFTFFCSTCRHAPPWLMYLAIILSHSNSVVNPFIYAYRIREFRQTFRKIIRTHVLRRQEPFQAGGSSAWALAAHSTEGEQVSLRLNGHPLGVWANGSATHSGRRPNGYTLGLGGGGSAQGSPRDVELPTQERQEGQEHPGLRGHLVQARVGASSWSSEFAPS
Sequence of Adenosine receptor A2a (Rattus norvegicus) (P30543 whole entry): as the sequence (P30543 whole entry, looked up, one chain of several) above
Sequence of Adenosine receptor A2a (P30543 whole entry): as the sequence (P30543 whole entry, looked up, one chain of several) above

As to `CCCCn1c(=O)c2c(ncn2C2O[C@H](C(=O)N(C)C)[C@@H](O)[C@H]2O)n(CCCC)c1=O` (some centres not stated), the Ki at Adenosine receptor A2a is 53.5 µM; on Adenosine receptor A1, 9.1 µM; on Adenosine receptor A3, 228 µM. The Selectivity ratio was determined as 0.04 in experiment [1] and 0.23 in [2].

Take `CCCCn1c(=O)c2c(ncn2C2O[C@H](C(=O)NCC)[C@@H](O)[C@H]2O)n(CCCC)c1=O` (some centres not stated): the Ki at Adenosine receptor A2a turned out to be 38.1 µM; at Adenosine receptor A1, 6.21 µM; on Adenosine receptor A3, 0.602 µM. For the same compound, the Selectivity ratio in [1] was found to be 10; in experiment [2] it was 63.

Turning to `CCCCCCn1c(=O)c2c(ncn2C2O[C@H](CO)[C@@H](O)[C@H]2O)n(CCCCCC)c1=O` (some centres not stated), the Ki at Adenosine receptor A1 was found to be 9.75 µM; on Adenosine receptor A3, 43 µM. Moreover, the Selectivity ratio in experiment [1] was 0.23. The inhibition in experiment [3] came to 7.8%.

Compound `Cn1c(=O)c2c(ncn2C2O[C@H](CO)[C@@H](O)[C@H]2O)n(C)c1=O` (some centres not stated) had an inhibition in experiment [4] of 2%. Besides, the inhibition constant (Ki) is 27 µM on Adenosine receptor A1 and 89.4 µM on Adenosine receptor A3. Moreover, the Selectivity ratio in experiment [1] was 0.3; in experiment [2], more than 1.

Regarding `CCCCn1c(=O)c2c(ncn2C2O[C@H](C(N)=O)[C@@H](O)[C@H]2O)n(CCCC)c1=O` (some centres not stated), the Ki amounted to 54.9 µM on Adenosine receptor A2a and 15.3 µM at Adenosine receptor A3. Besides, the Selectivity ratio in experiment [1] turned out to be 0.2; in experiment [2], 3.6.

With `CCCn1c(=O)c2c(ncn2C2O[C@H](CO)[C@@H](O)[C@H]2O)n(CCC)c1=O` (some centres not stated), the Ki turned out to be 15.9 µM on Adenosine receptor A1 and 81.2 µM at Adenosine receptor A3. The Selectivity ratio in experiment [1] is 0.2; in [2] it was more than 1. The inhibition in experiment [5] came out at 32%.

Take `CCCCCCn1c(=O)c2c(ncn2C2O[C@H](C(=O)NC)[C@@H](O)[C@H]2O)n(CCCCCC)c1=O` (some centres not stated): the Ki on Adenosine receptor A1 was determined as 30.8 µM; on Adenosine receptor A3, 10.3 µM. Moreover, the Selectivity ratio in experiment [1] is 3; in experiment [2] it was more than 10. The compound further displayed an inhibition in [5] of 0%.

In experiment [6], `CCCCn1c(=O)c2c(ncn2C2O[C@H](C(=O)OC)[C@@H](O)[C@H]2O)n(CCCC)c1=O` (some centres not stated) came in with an inhibition of 0%. Besides, the Ki came out at 3.72 µM on Adenosine receptor A1 and 3.23 µM on Adenosine receptor A3. The figures for the Selectivity ratio in experiment [1] and in [2] were 1.2 and more than 1, respectively.

On to `CCCCn1c(=O)c2c(ncn2C2O[C@H](CO)[C@@H](O)[C@H]2O)n(Cc2ccccc2)c1=O` (some centres not stated), for which the Ki came to 8.67 µM on Adenosine receptor A2a, 2.19 µM at Adenosine receptor A1 and 12.9 µM at Adenosine receptor A3. The Selectivity ratio in experiment [1] was determined as 0.17; in experiment [2] it was 0.67.

For `CCCCCn1c(=O)c2c(ncn2C2O[C@H](CO)[C@@H](O)[C@H]2O)n(CCCCC)c1=O` (some centres not stated), the Ki at Adenosine receptor A2a is 47.3 µM; on Adenosine receptor A1, 8.79 µM; at Adenosine receptor A3, 4.81 µM. Further, the values for the Selectivity ratio in experiment [1] and in experiment [2] were 1.8 and 9.8, respectively.

Regarding `COc1nc2c(c(=O)n(C)c(=O)n2C)n1C1O[C@H](CO)[C@@H](O)[C@H]1O` (some centres not stated), the Selectivity ratio in experiment [1] and in experiment [2] was more than 1 each time. The inhibition amounted to 21% in experiment [7] and 4% in experiment [5]. The compound also gave a Ki on Adenosine receptor A3 of 0.074 µM.

Turning to `CCCCn1c(=O)c2c(ncn2C2O[C@H](CO)[C@@H](O)[C@H]2O)n(CCCC)c1=O` (some centres not stated), the Ki on Adenosine receptor A2a worked out at 19.5 µM; at Adenosine receptor A1 it was 4.19 µM; on Adenosine receptor A3, 6.03 µM. The Selectivity ratio in experiment [1] was found to be 0.69; in experiment [2] it was 3.2.

`CCCCCn1c(=O)c2c(ncn2C2O[C@H](C(=O)NC)[C@@H](O)[C@H]2O)n(CCCCC)c1=O` (some centres not stated): the Selectivity ratio is 4.3 in experiment [1] and more than 1 in [2]. The inhibition in experiment [5] was found to be 2%. The same compound registered a Ki at Adenosine receptor A3 of 2.63 µM.

As to `CCCCn1c(=O)c2c(ncn2C2O[C@H](CO)[C@@H](O)[C@H]2O)n(CCCC)c1=S` (some centres not stated), the Ki was 4.25 µM at Adenosine receptor A2a, 2.25 µM at Adenosine receptor A1 and 1.4 µM at Adenosine receptor A3. In addition, the Selectivity ratio in experiment [1] turned out to be 1.6; in experiment [2], 3.

Broadly, the Ki is a dissociation constant, usually derived from enzyme kinetics or from competition with a known ligand. A high value points to weaker binding. A word on the inhibition: it is the share of the control response that was lost under treatment. Low readings indicate little suppression, high ones strong suppression.
